Measured values taken from ChEMBL document CHEMBL1152649, “Synthesis, cytotoxicity and human telomerase inhibition activities of a series of 1,2-heteroannelated anthraquinones and anthra[1,2-d]imidazole-6,11-dione homologues” (2009).
The source made the active and inactive calls. No cut-off for these calls is given here.

Assays:
[1] = Growth inhibition of human […] cells; format: functional
Outline: (§1)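 Assayed in the NCI 60 human cancer cell line panel under the Developmental Therapeutics Program protocol. For each line, dose–response curves were plotted against log10 drug concentration. In the one-dose screen at 10^-5 M, growth was given as percent of untreated control cells, and mean graph midpoint values were averaged.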

T47D = assay: Growth inhibition of human T47D cells; format: functional; outline: as §1
[2] = Cytotoxicity against human H1299 cells at 1 uM after 48 hrs by MTT assay; format: functional; settings: NCI-H1299, 48 h
Outline: (§2)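 H1299 non-small cell lung cancer cells were grown in RPMI 1640 with 10% FBS, penicillin and streptomycin at 37 °C under 5% CO2. About 2 × 10³ cells per well were seeded and left 24 h. Compounds were dissolved fresh in DMSO, diluted into complete medium and applied for 48 h. MTT was then added for 4 h at 37 °C, followed by lysis buffer (20% SDS, 50% DMF) for 16 h, and absorbance was read at 550 nm.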

MDA-MB-435 [3] = assay: Growth inhibition of human MDA-MB-435 cells; format: functional
Outline: (§3)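 NCI 60 cancer cell line screen run per the Developmental Therapeutics Program protocol. Dose–response curves were plotted against log10 drug concentration for each cell line within its subpanel, and mean graph midpoint values were calculated.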

Malme-3M = assay: Growth inhibition of human MALME-3M cells; format: functional; outline: as §3
[4] = target: Telomerase reverse transcriptase (Homo sapiens) (UniProt O14746); assay: Inhibition of TERT in human H1299 cells assessed as residual transcriptional activity at 1 uM after 24 hrs by SEAP reporter gene assay; values are per cent of control
MDA-MB-231 = assay: Antiproliferative activity against human MDA-MB-231 cells assessed as cell growth at 10 uM; format: functional; settings: read-out: Activity
Outline: (§4)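 NCI 60 cell line panel, single-dose screen (10^-5 M) run by the developmental therapeutics program protocol. Results are given as growth percent of treated cells relative to untreated control cells for each line.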

HL-60(TB) [5] = assay: Growth inhibition of human HL-60(TB) cells; format: functional
Outline: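 NCI 60-cell-line panel run under the Developmental Therapeutics Program protocol. Dose-response curves are plotted against log10 drug concentration for each cell line within its subpanel, and GI50 is read from these curves.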

[6] = target: Telomerase reverse transcriptase (Homo sapiens) (UniProt O14746); assay: Inhibition of telomerase in human H1299 cells up to 100 uM by TRAP assay; format: cell-based
Outline: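 PCR-based telomeric repeat amplification protocol (TRAP). The telomerase source was total lysate of H1299 lung cancer cells, with protein measured against BSA standards. Controls were extract without inhibitor and RNase A-treated extract.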

IGROV-1 = assay: Growth inhibition of human IGROV1 cells; format: functional; outline: as §3
U-251 [7] = assay: Antiproliferative activity against human U251 cells assessed as cell growth at 10 uM; format: functional; settings: read-out: Activity
Outline: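 NCI 60 cell line panel, single dose (10^-5 M), run per the Developmental Therapeutics Program protocol (one dose mean graph). Each result is the growth percentage of treated cells relative to untreated control cells.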

HOP-62 = assay: Growth inhibition of human HOP62 cells; format: functional; outline: as §3
NCI-H322M = assay: Growth inhibition of human NCI-H322M cells; format: functional; outline: as §3
U-251 [8] = assay: Growth inhibition of human U251 cells; format: functional; outline: as §1
MOLT-4 = assay: Antiproliferative activity against human MOLT4 cells assessed as cell growth at 10 uM; format: functional; settings: read-out: Activity; outline: as §4
SF-295 = assay: Antiproliferative activity against human SF295 cells assessed as cell growth at 10 uM; format: functional; settings: read-out: Activity; outline: as §4
[9] = Antiproliferative activity against human RPMI8266 cells assessed as cell growth at 10 uM; format: functional; settings: read-out: Activity; outline: as §4
CCRF-CEM = assay: Growth inhibition of human CCRF-CEM cells; format: functional; outline: as §3
NCI-H522 [10] = assay: Antiproliferative activity against human NCI-H522 cells assessed as cell growth at 10 uM; format: functional; settings: read-out: Activity; outline: as §4
OVCAR-4 = assay: Growth inhibition of human OVCAR4 cells; format: functional; outline: as §3
MCF7 [11] = assay: Antiproliferative activity against human MCF7 cells assessed as cell growth at 10 uM; format: functional; settings: read-out: Activity; outline: as §4
MDA-MB-435 [12] = assay: Antiproliferative activity against human MDA-MB-435 cells assessed as cell growth at 10 uM; format: functional; settings: read-out: Activity; outline: as §4
UACC-257 = assay: Growth inhibition of human UACC257 cells; format: functional; outline: as §1
NCI/ADR-RES = assay: Antiproliferative activity against human NCI/ADR-RES cells assessed as cell growth at 10 uM; format: functional; settings: read-out: Activity; outline: as §4
COLO 205 = assay: Growth inhibition of human COLO205 cells; format: functional; outline: as §3
SK-OV-3 = assay: Antiproliferative activity against human SKOV3 cells assessed as cell growth at 10 uM; format: functional; settings: read-out: Activity; outline: as §4
786-0 = assay: Growth inhibition of human 786-0 cells; format: functional; outline: as §3
NCI-H522 [13] = assay: Growth inhibition of human NCI-H522 cells; format: functional; outline: as §3
PC-3 = assay: Growth inhibition of human PC3 cells; format: functional; outline: as §1
A498 = assay: Growth inhibition of human A498 cells; format: functional; outline: as §3
HL-60(TB) [14] = assay: Antiproliferative activity against human HL-60(TB) cells assessed as cell growth at 10 uM; format: functional; settings: read-out: Activity
Outline: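 NCI Developmental Therapeutics Program 60-cell-line one-dose screen at 10^-5 M. Readout is growth percentage of treated cells relative to untreated control cells.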

[15] = Cytotoxicity against human H1299 cells at 10 uM after 48 hrs by MTT assay; format: functional; settings: NCI-H1299, 48 h; outline: as §2
SK-MEL-5 = assay: Growth inhibition of human SK-MEL-5 cells; format: functional; outline: as §1
HCT-15 = assay: Growth inhibition of human HCT15 cells; format: functional; outline: as §3
[16] = Growth inhibition of human Hs 578T cells; format: functional; outline: as §3
MCF7 [17] = assay: Growth inhibition of human MCF7 cells; format: functional; outline: as §3
[18] = read-out: LC50 (the source's name)

Telomerase reverse transcriptase (Homo sapiens), sequence (O14746 whole entry): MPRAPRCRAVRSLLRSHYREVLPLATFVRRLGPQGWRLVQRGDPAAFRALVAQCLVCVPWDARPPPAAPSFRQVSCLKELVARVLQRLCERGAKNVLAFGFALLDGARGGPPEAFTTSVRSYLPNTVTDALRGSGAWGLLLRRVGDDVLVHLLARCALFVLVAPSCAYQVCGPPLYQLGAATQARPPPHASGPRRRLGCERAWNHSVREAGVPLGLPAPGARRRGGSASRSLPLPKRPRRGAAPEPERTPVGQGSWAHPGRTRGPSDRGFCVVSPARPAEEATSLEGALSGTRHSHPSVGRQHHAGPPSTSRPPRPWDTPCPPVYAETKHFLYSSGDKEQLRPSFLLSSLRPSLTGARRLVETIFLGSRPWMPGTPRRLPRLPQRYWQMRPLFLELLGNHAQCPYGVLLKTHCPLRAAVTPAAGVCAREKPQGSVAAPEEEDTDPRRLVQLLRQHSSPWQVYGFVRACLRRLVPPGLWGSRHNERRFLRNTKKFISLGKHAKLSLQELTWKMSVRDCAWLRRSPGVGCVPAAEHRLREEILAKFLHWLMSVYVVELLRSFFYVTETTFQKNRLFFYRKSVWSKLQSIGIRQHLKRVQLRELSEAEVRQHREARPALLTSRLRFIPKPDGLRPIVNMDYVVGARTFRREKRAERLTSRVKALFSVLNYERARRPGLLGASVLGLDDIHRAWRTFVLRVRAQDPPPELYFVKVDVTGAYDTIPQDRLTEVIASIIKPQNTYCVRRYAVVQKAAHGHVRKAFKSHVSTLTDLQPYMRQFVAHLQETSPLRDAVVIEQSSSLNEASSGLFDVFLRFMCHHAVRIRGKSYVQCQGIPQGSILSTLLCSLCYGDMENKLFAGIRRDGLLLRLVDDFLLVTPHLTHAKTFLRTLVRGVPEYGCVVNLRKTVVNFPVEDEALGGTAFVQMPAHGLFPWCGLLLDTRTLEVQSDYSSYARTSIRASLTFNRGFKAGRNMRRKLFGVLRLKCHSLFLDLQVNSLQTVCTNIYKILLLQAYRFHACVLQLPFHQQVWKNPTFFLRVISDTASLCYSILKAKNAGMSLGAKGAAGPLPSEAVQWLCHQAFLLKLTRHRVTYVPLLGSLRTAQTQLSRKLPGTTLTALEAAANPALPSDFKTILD

`CCc1nc2ccc3c(c2[nH]1)C(=O)c1ccccc1C3=O` showed a GI50 [1] of 4.16 µM, a TGI [1] greater than 100 µM and a CC50 [1, 18] greater than 100 µM. For the same compound, the GI50 (T47D) was 3.3 µM, the TGI (T47D) was greater than 100 µM and the viability at 1 µM [2] was 88%. The GI50 (MDA-MB-435 [3]) was 30.3 µM, the TGI (MDA-MB-435 [3]) was greater than 100 µM and the CC50 (MDA-MB-435 [3]; [18]) was greater than 100 µM. It also gave a GI50 (Malme-3M) of 8.55 µM, a TGI (Malme-3M) greater than 100 µM and a CC50 (Malme-3M; [18]) greater than 100 µM. It also gave a residual activity [4] of 70%, a growth at 10 µM (MDA-MB-231) of 78% and a GI50 (HL-60(TB) [5]) of 2.72 µM. For the same compound, the TGI (HL-60(TB) [5]) was 64.1 µM, the CC50 (HL-60(TB) [5]; [18]) was greater than 100 µM and the inhibition [6] was “inactive”. It also gave a GI50 (IGROV-1) of 1.54 µM, a TGI (IGROV-1) of 14.8 µM and a CC50 (IGROV-1; [18]) greater than 100 µM. For the same compound, the growth at 10 µM (U-251 [7]) was 60.1%, the GI50 (HOP-62) was 32.2 µM and the TGI (HOP-62) was greater than 100 µM. The CC50 (HOP-62; [18]) was greater than 100 µM, the GI50 (NCI-H322M) was 4.87 µM and the TGI (NCI-H322M) was greater than 100 µM. It also gave a CC50 (NCI-H322M; [18]) greater than 100 µM, a GI50 (U-251 [8]) of 16.3 µM and a TGI (U-251 [8]) greater than 100 µM. The CC50 (U-251 [8]; [18]) was greater than 100 µM, the growth at 10 µM (MOLT-4) was 64.2% and the growth at 10 µM (SF-295) was 75.8%. It also gave a growth at 10 µM [9] of 56.2%, a GI50 (CCRF-CEM) of 16.5 µM and a TGI (CCRF-CEM) greater than 100 µM. For the same compound, the CC50 (CCRF-CEM; [18]) was greater than 100 µM, the growth at 10 µM (NCI-H522 [10]) was 41.5% and the GI50 (OVCAR-4) was 25.7 µM. It also gave a TGI (OVCAR-4) greater than 100 µM, a CC50 (OVCAR-4; [18]) greater than 100 µM and a growth at 10 µM (MCF7 [11]) of 69.8%. For the same compound, the growth at 10 µM (MDA-MB-435 [12]) was 84.4%, the GI50 (UACC-257) was 47.2 µM and the TGI (UACC-257) was greater than 100 µM. The CC50 (UACC-257; [18]) was greater than 100 µM, the growth at 10 µM (NCI/ADR-RES) was 74.4% and the GI50 (COLO 205) was 8.95 µM. The TGI (COLO 205) was greater than 100 µM, the CC50 (COLO 205; [18]) was greater than 100 µM and the growth at 10 µM (SK-OV-3) was 25.8%. The GI50 (786-0) was 43.6 µM, the TGI (786-0) was greater than 100 µM and the CC50 (786-0; [18]) was greater than 100 µM. The GI50 (NCI-H522 [13]) was 28.3 µM, the TGI (NCI-H522 [13]) was greater than 100 µM and the CC50 (NCI-H522 [13]; [18]) was greater than 100 µM. It also gave a GI50 (PC-3) of 28.2 µM, a TGI (PC-3) greater than 100 µM and a CC50 (PC-3; [18]) greater than 100 µM. It also gave a GI50 (A498) greater than 100 µM, a TGI (A498) greater than 100 µM and a CC50 (A498; [18]) greater than 100 µM. The growth at 10 µM (HL-60(TB) [14]) was 41.8%, the viability at 10 µM [15] was 82% and the GI50 (SK-MEL-5) was 12.7 µM. It also gave a TGI (SK-MEL-5) of 59.1 µM, a CC50 (SK-MEL-5; [18]) greater than 100 µM and a GI50 (HCT-15) of 3.39 µM. For the same compound, the TGI (HCT-15) was greater than 100 µM, the CC50 (HCT-15; [18]) was greater than 100 µM and the GI50 [16] was greater than 100 µM. The TGI [16] was greater than 100 µM, the GI50 (MCF7 [17]) was 13 µM and the TGI (MCF7 [17]) was greater than 100 µM. For the same compound, the CC50 (MCF7 [17]; [18]) was greater than 100 µM.
